Legend:
[1] = test system: MDCK; assay: Cytotoxicity in MDCK cells using MTS assay; assay type: functional, cell-based; conditions: Canis lupus familiaris
[2] = test system: Influenza A virus; assay: Inhibitory activity against influenza A3/Beijing/30/95 ([…]) virus in MDCK cells; assay type: functional, organism-based
How it was run: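 MDCK cells in 96-well plates were infected with influenza ([…]) virus at 50 PFU/well and treated with serially diluted compound. IC50 was calculated from the dilution series and reported in µM as the mean of at least three independent experiments run on different days.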

| Compound | Activity [1] | IC50 [2] [µM] |
| --- | --- | --- |
| COc1cc(OC)n2s/c(=N\C(=O)c3cccnc3Cl)nc2n1 | Not toxic | 2.41 |
| CCOc1cc(Cl)nc(NC(=S)NC(=O)c2ccc(-c3ccccc3Cl)o2)n1 | Not toxic | > 20 |
| COc1cc(Cl)nc2n/c(=N/C(=O)c3ccc(Cl)nc3)sn12 | Not toxic | 9.32 |
| COC(=O)NC(=S)NC(=O)NC(C)(C)C | Not toxic | 1.83 |
| CC(C)(C)NC(=O)NC(=S)NC(=O)COc1ccc(Cl)cc1Cl | Not toxic | 1.67 |
| CCOc1cc(OCC)nc(NC(=S)NC(=O)c2ccc(Cl)nc2)n1 | Not toxic | > 20 |
| COc1cc(OC)nc(NC(=S)NC(=O)c2ccc(-c3ccc([N+](=O)[O-])cc3)o2)n1 | Not toxic | > 20 |
| CC(C)(C)NC(=O)NC(=S)NC(=O)c1ccccc1 | Not toxic | 1.79 |
| Cc1cc(=O)nc2nc(NC(=O)c3ccc(-c4ccc([N+](=O)[O-])cc4)o3)sn12 | Not toxic | 0.67 |
| CC(C)[C@H](C(=O)NC(=S)NC(=O)NC(C)(C)C)c1ccc(Cl)cc1 | Not toxic | 1.35 |
| CC(C)(C)NC(=O)NC(=S)NC(=O)c1ccc(-c2ccc([N+](=O)[O-])cc2)o1 | Not toxic | 1.3 |
| Cc1cc(C)nc(NC(=S)NC(=O)c2cccnc2Cl)n1 | Not toxic | 7.19 |
| CCOc1cc(OCC)nc(NC(=S)NC(=O)c2ccc(-c3ccc([N+](=O)[O-])cc3)o2)n1 | Not toxic | > 20 |
| COc1cc(C)nc(NC(=S)NC(=O)c2ccc(Cl)nc2)n1 | Not toxic | > 20 |
| CC(C)(C)NC(=O)NC(=S)NC(=O)[C@H]1[C@@H](/C=C(\Cl)C(F)(F)F)C1(C)C | Not toxic | 0.51 |
| CCOc1cc(OCC)nc(NC(=S)NC(=O)c2ccc(-c3ccccc3Cl)o2)n1 | Not toxic | 0.08 |
| COc1cc(OC)n2s/c(=N\C(=O)c3cccnc3)nc2n1 | Not toxic | > 20 |
| COc1cc(OC)nc(NC(=O)NC(=O)c2c(F)cccc2F)n1 | Not toxic | > 20 |
| Cc1cc(C)nc(NC(=O)NC(=O)c2c(F)cccc2F)n1 | Not toxic | > 20 |
| COc1cc(C)nc(NC(=S)NC(=O)c2ccc(-c3ccccc3Cl)o2)n1 | Not toxic | > 20 |
| Cc1cc(O)nc(NC(=S)NC(=O)c2ccc(-c3ccccc3Cl)o2)n1 | Not toxic | 0.32 |
| CC(C)(C)NC(=O)NC(=S)NC(=O)c1c(F)cccc1F | Not toxic | 1.43 |
| COc1cc(Cl)nc(NC(=O)NC(=O)c2c(F)cccc2F)n1 | Not toxic | 15.9 |

| Compound | Activity [1] | IC50 [2] [µM] |
| --- | --- | --- |
| CC(C)(C)NC(=O)NC(=S)NC(=O)c1ccc(-c2ccccc2Cl)o1 | Not toxic | 1.42 |
| Cc1cc(O)nc(NC(=S)NC(=O)c2ccc(-c3ccc([N+](=O)[O-])cc3)o2)n1 | Not toxic | 0.36 |
| COc1cc(Cl)nc(NC(=S)NC(=O)c2ccc(Cl)nc2)n1 | Not toxic | > 20 |
| CCOc1cc(C)nc(NC(=S)NC(=O)c2ccc(-c3ccccc3Cl)o2)n1 | Not toxic | 1.65 |
| Cc1cc(Cl)nc(NC(=O)NC(=O)c2c(F)cccc2F)n1 | Not toxic | > 20 |
| COc1cc(OC)nc(NC(=S)NC(=O)c2cccnc2)n1 | Not toxic | > 20 |
| CC(C)(C)NC(=O)NC(=S)NC(=O)[C@@H]1[C@@H](C=C(Cl)Cl)C1(C)C | Not toxic | 0.26 |
| CCOc1cc(Cl)nc(NC(=S)NC(=O)c2cccnc2Cl)n1 | Not toxic | > 20 |
| Cc1cc(O)nc(NC(=S)NC(=O)c2ccc(Cl)nc2)n1 | Not toxic | 8.58 |
| CCOc1cc(C)nc(NC(=S)NC(=O)c2ccc(-c3ccc([N+](=O)[O-])cc3)o2)n1 | Not toxic | 11.3 |
| COc1cc(OC)nc(NC(=S)NC(=O)c2cnc(Cl)c(Cl)c2)n1 | Not toxic | 18.5 |
| CC(C)(C)NC(=O)NC(=O)NC(=O)c1ccccc1 | Not toxic | > 20 |
| COc1cc(C)nc(NC(=S)NC(=O)c2ccc(-c3ccc([N+](=O)[O-])cc3)o2)n1 | Not toxic | 1.22 |
| CC(C)C(C(=O)NC(=O)NC(=O)NC(C)(C)C)c1ccc(Cl)cc1 (configuration not stated) | Not toxic | 15.5 |
| COc1cc(Cl)nc(NC(=S)NC(=O)c2cccnc2Cl)n1 | Not toxic | 2.59 |
| CC(C)(C)NC(=O)NC(=O)NC(=O)c1c(F)cccc1F | Not toxic | 14.1 |
| CCOc1cc(OCC)n2s/c(=N\C(=O)c3ccc(Cl)nc3)nc2n1 | Not toxic | 0.09 |
| O=C(NC(=S)Nc1nc(Cl)cc(Cl)n1)c1ccc(-c2ccccc2Cl)o1 | Not toxic | 14.5 |
| CCOc1cc(C)nc2n/c(=N/C(=O)c3ccc(-c4ccccc4Cl)o3)sn12 | Not toxic | 0.35 |
| COc1cc(Cl)nc(NC(=S)NC(=O)c2ccc(-c3ccccc3Cl)o2)n1 | Not toxic | 1.29 |
| CCOc1cc(OCC)nc(NC(=S)NC(=O)c2cccnc2Cl)n1 | Not toxic | > 20 |
| COc1cc(OC)nc(NC(=S)NC(=O)c2ccc(-c3ccccc3Cl)o2)n1 | Not toxic | 1.77 |
| CCOc1cc(OCC)n2s/c(=N\C(=O)c3ccc(-c4ccc([N+](=O)[O-])cc4)o3)nc2n1 | Not toxic | 5.25 |
